Test results: ChEMBL document CHEMBL2434915, “2-(2-Hydrazinyl)thiazole derivatives: design, synthesis and in vitro antimycobacterial studies” (Eur J Med Chem, 2013)
In brackets after ≈: the same amount, converted by molar mass.

Test system: A549
Assay: Cytotoxicity against human A549 cells after 48 hrs by MTT assay
Assay type: cell-based
Conditions: not given
Outline: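 A549 human lung carcinoma type II epithelial cells kept in RPMI-1640 with 5% FBS, penicillin/streptomycin and 2 mM L-glutamine at 37 °C, 5% CO2. Seeded at 3 × 10³ cells/well and left overnight. Exposed to compounds at various concentrations for 48 h. After a PBS wash, MTT (5 mg/ml) was added for 4 h at 37 °C. Formazan dissolved in DMSO, read at 540 nm. IC50 from survival plots; mean ±SE, n=5.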

| SMILES | IC50 [µg/mL] |
| --- | --- |
| CCOC(=O)c1sc(N/N=C(\C)c2ccccn2)nc1C | 140 (≈ 460 µM) |
| CC(=O)c1sc(N/N=C(\C)c2ccccn2)nc1C | 50 (≈ 182 µM) |
| CCOC(=O)Cc1csc(N/N=C(\C)c2ccccn2)n1 | 200 (≈ 657 µM) |
| CCOC(=O)c1sc(N/N=C(\C)c2ccccc2)nc1C | 150 (≈ 494 µM) |

Test system: Mycobacterium tuberculosis
Assay: Antimycobacterial activity against Mycobacterium tuberculosis H37Rv after 5 days by broth microdilution method
Assay type: functional
Conditions: 120 h
Outline: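 Twofold DMSO dilutions (final 100 to 0.19, units as printed unclear) in Middlebrook 7H9 with 0.2% glycerol, 0.05% Tween 80 and 10% ADC; inoculum 3-7 x 10⁵ CFU/ml; 37°C for 5 days. Resazurin/Tween 80 then added, 24 h more at 37°C; A575/A610 read. MIC = lowest concentration giving 80% inhibition versus medium-only (100%) and drug-free culture (0%) controls; isoniazid reference.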

| SMILES | MIC [µM] |
| --- | --- |
| CCOC(=O)c1sc(N/N=C/c2cccc(O)c2)nc1C | > 200 |
| CCOC(=O)c1sc(N/N=C/c2ccc([N+](=O)[O-])cc2)nc1C | 200 (≈ 66.9 µg/mL) |
| CC(=O)c1sc(N/N=C/c2ccc(Cl)cc2Cl)nc1C | > 200 |
| COc1cc(/C=N/Nc2nc(C)c(C(C)=O)s2)cc(OC)c1OC | > 200 |
| CC(=O)c1sc(N/N=C/c2cccc3c2OCO3)nc1C | > 200 |
| CCOC(=O)c1sc(N/N=C/c2ccco2)nc1C | 200 (≈ 55.9 µg/mL) |
| CCOC(=O)c1sc(N/N=C(\C)c2cccs2)nc1C | 100 (≈ 30.9 µg/mL) |
| CCOC(=O)c1sc(N/N=C/c2c[nH]c3ccccc23)nc1C | 200 (≈ 65.7 µg/mL) |
| CCOC(=O)c1sc(N/N=C(\C)c2ccccn2)nc1C | 12.5 (≈ 3.8 µg/mL) |
| CCOC(=O)c1sc(N/N=C(\C)c2cccnc2)nc1C | > 200 |
| CCOC(=O)c1sc(N/N=C(\C)c2ccncc2)nc1C | 200 (≈ 60.9 µg/mL) |
| CC(=O)c1sc(N/N=C/c2ccco2)nc1C | 200 (≈ 49.9 µg/mL) |
| CC(=O)c1sc(N/N=C(\C)c2cccs2)nc1C | 200 (≈ 55.9 µg/mL) |
| CC(=O)c1sc(N/N=C/c2c[nH]c3ccccc23)nc1C | > 200 |
| CC(=O)c1sc(N/N=C(\C)c2ccccn2)nc1C | 100 (≈ 27.4 µg/mL) |
| CCOC(=O)Cc1csc(N/N=C(\C)c2ccccn2)n1 | 200 (≈ 60.9 µg/mL) |
| CCOC(=O)Cc1csc(N/N=C(\C)c2cccnc2)n1 | 200 (≈ 60.9 µg/mL) |
| CCOC(=O)c1sc(N/N=C/c2ccccc2)nc1C | > 200 |
| CCOC(=O)c1sc(N/N=C(\C)c2ccccc2)nc1C | > 200 |

| SMILES | MIC [µM] |
| --- | --- |
| CCOC(=O)c1sc(N/N=C(\C)c2ccc(F)cc2)nc1C | 200 (≈ 64.3 µg/mL) |
| CCOC(=O)c1sc(N/N=C/c2ccccc2Cl)nc1C | > 200 |
| CCOC(=O)c1sc(N/N=C(\C)c2cccc(Cl)c2)nc1C | > 200 |
| CCOC(=O)c1sc(N/N=C/c2ccc(Cl)cc2)nc1C | > 200 |
| CCOC(=O)c1sc(N/N=C/c2ccc(Cl)cc2Cl)nc1C | > 200 |
| CCOC(=O)c1sc(N/N=C/c2cccc(Br)c2)nc1C | > 200 |
| CCOC(=O)c1sc(N/N=C/c2ccccc2O)nc1C | 25 (≈ 7.63 µg/mL) |
| CCOC(=O)c1sc(N/N=C/c2ccc(O)cc2)nc1C | > 200 |
| CCOC(=O)c1sc(N/N=C/c2ccc(OC)cc2)nc1C | > 200 |
| CCOC(=O)c1sc(N/N=C/c2ccc(O)c(OC)c2)nc1C | > 200 |
| CCOC(=O)c1sc(N/N=C/c2ccc(O)c(OCC)c2)nc1C | > 200 |
| CCOC(=O)c1sc(N/N=C/c2ccc(OC)c(O)c2)nc1C | > 200 |
| CCOC(=O)c1sc(N/N=C/c2ccc(OC)c(OC)c2)nc1C | > 200 |
| CCOC(=O)c1sc(N/N=C/c2ccc3c(c2)OCO3)nc1C | > 200 |
| CCOC(=O)c1sc(N/N=C/c2cc(OC)c(OC)c(OC)c2)nc1C | > 200 |
| CCOC(=O)c1sc(N/N=C/c2ccc(C)cc2)nc1C | > 200 |
| CCOC(=O)c1sc(N/N=C/c2ccc(N(C)C)cc2)nc1C | 200 (≈ 66.5 µg/mL) |
| CCOC(=O)c1sc(N/N=C/c2ccccc2[N+](=O)[O-])nc1C | > 200 |
| NNC(=O)c1ccncc1 [ISONIAZID] | 0.45 (≈ 0.0617 µg/mL) |
